Test results as given in ChEMBL document CHEMBL1138494, “Human glucagon receptor antagonists with thiazole cores. A novel series with superior pharmacokinetic properties” (J Med Chem, 2009).
Calls of active or inactive are those of the source. No cut-off for these calls is given here.

Assays:
[1] = Cmax in fasted Sprague-Dawley rat at 1.1 mg/kg, iv and 2.1 mg/kg, po by HTLC-MS/MS analysis; type: ADME, organism-based; settings: in vivo
How it was run: (§1)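 Rats were dosed intravenously and perorally in separate arms, and plasma concentration-time profiles were obtained. Half-life was taken from the iv arm. Clearance, oral bioavailability, Cmax and Tmax were derived from the profiles.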

Glucagon receptor [2] = target: T1, Glucagon receptor (Homo sapiens, UniProt P47871); experiment: Displacement of [125I]porcine glucagon from human recombinant glucagon receptor expressed in BHK cells by scintillation proximity assay; type: cell-based
Glucagon receptor [3] = target: T1, Glucagon receptor; experiment: Binding affinity to human recombinant glucagon receptor expressed in BHK cells by membrane filter assay; type: cell-based
[4] = target: T2, Gastric inhibitory polypeptide receptor (Homo sapiens, UniProt P48546); experiment: Binding affinity to human recombinant GIPR expressed in BHK cells by membrane filter assay; type: cell-based
T2 sequence (P48546 whole entry): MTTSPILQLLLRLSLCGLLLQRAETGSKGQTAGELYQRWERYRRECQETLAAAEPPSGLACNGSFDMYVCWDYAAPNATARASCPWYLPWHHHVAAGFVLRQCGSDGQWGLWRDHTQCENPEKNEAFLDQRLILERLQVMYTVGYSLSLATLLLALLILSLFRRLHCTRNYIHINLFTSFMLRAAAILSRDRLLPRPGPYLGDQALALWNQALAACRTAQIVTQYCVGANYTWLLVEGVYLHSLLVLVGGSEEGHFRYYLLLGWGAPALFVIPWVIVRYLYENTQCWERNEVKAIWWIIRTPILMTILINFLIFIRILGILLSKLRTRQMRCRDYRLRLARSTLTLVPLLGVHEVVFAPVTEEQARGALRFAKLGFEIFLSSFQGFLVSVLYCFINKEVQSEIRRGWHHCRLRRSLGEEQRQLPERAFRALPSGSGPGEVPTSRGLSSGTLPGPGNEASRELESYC

[5] = Half life in fasted Sprague-Dawley rat plasma at 1.1 mg/kg, iv by HTLC-MS/MS analysis; type: ADME, organism-based; set-up: dose 1.1 mg/kg, route intravenous; how it was run: as §1
[6] = Tmax in fasted Sprague-Dawley rat at 1.1 mg/kg, iv and 2.1 mg/kg, po by HTLC-MS/MS analysis; type: ADME, organism-based; settings: in vivo
How it was run: (§2)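 Plasma concentration–time profiles were recorded after separate intravenous and peroral dosing at the per-compound doses listed. T_max is reported in min alongside C_max (ng/mL), intravenous half-life and clearance ((mL/min)/kg).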

[7] = Clearance in fasted Sprague-Dawley rat at 1.1 mg/kg, iv and 2.1 mg/kg, po by HTLC-MS/MS analysis; type: ADME, organism-based; settings: in vivo; how it was run: as §1
[8] = target: T2, Gastric inhibitory polypeptide receptor; experiment: Displacement of [125I]porcine GIP from human recombinant GIPR receptor expressed in BHK cells by scintillation proximity assay; type: cell-based
Glucagon receptor [9] = target: Glucagon receptor (Mus musculus, UniProt Q61606); experiment: Binding affinity to glucagon receptor in mouse liver membrane by membrane filter assay; type: cell membranes
Hepatocyte [10] = experiment: Inhibition of glucagon-stimulated glucose production in rat primary hepatocytes; type: functional, cell-based
Homo sapiens [11] = species: Homo sapiens; experiment: Selectivity ratio of IC50 for human recombinant glucagon receptor to IC50 for human recombinant GIPR
How it was run: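 Competition binding of compounds to recombinant human glucagon and GIP receptors on BHK cell membranes, run in parallel as a scintillation proximity assay and, for selected compounds, as a membrane filtration assay.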

Glucagon receptor [12] = target: Glucagon receptor (Rattus norvegicus, UniProt P30082); experiment: Binding affinity to glucagon receptor in rat liver membrane by membrane filter assay; type: cell membranes
Homo sapiens [13] = species: Homo sapiens; experiment: Selectivity for human recombinant glucagon receptor over human GLP1R
Hepatocyte [14] = experiment: Inhibition of glucagon-stimulated glucose production in human primary hepatocytes preincubated for 10 mins before glucagon addition by NADH-linked hexokinase assay; type: functional, cell-based
How it was run: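 Cultured primary human hepatocytes were preincubated with compound for 10 min, then glycogenolysis was induced with 5 nM glucagon for 60 min. Glucose in the medium was measured against basal glycogenolysis. Albumin was present in the assay medium. IC50 was calculated from four experiments, mean ± SEM.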

[15] = Binding affinity to glucagon receptor in monkey liver membrane by membrane filter assay; type: cell membranes, Macaca mulatta
[16] = Oral bioavailability in fasted Sprague-Dawley rat at 2.1 mg/kg by HTLC-MS/MS analysis; type: ADME, organism-based; settings: in vivo
How it was run: (§3)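 Separate intravenous and peroral dosing arms per compound, with plasma concentration followed against time. Oral bioavailability (F_po) is reported per compound together with the intravenous half-life and clearance. The dose used for each arm is listed per compound.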

[17] = Tmax in fasted Sprague-Dawley rat at 1.59 mg/kg, iv and 3.20 mg/kg, po by HTLC-MS/MS analysis; type: ADME, organism-based; settings: in vivo, 3.2 mg/kg; how it was run: as §2
[18] = Binding affinity to glucagon receptor in dog liver membrane by membrane filter assay; type: cell membranes, Canis lupus familiaris
[19] = Cmax in fasted Sprague-Dawley rat at 1.59 mg/kg, iv and 3.20 mg/kg, po by HTLC-MS/MS analysis; type: ADME, organism-based; settings: in vivo, 3.2 mg/kg; how it was run: as §1
[20] = Half life in fasted Beagle dog at 0.25 mg/kg, iv; type: ADME, organism-based, Canis lupus familiaris; set-up: dose 0.25 mg/kg, route intravenous; settings: in vivo
How it was run: (§4)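 Dogs were dosed at 0.25 mg/kg iv and 0.5 mg/kg po, and plasma concentration was followed over time. Half-life came from the iv arm; clearance, Cmax and Tmax were also derived.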

[21] = Clearance in fasted Beagle dog at 0.25 mg/kg, iv and 0.5 mg/kg, po; type: ADME, organism-based, Canis lupus familiaris; settings: in vivo; how it was run: as §4
[22] = Tmax in fasted Beagle dog at 0.25 mg/kg, iv and 0.5 mg/kg, po; type: ADME, organism-based, Canis lupus familiaris; settings: in vivo; how it was run: as §2
[23] = Binding affinity to glucagon receptor in rabbit liver membrane by membrane filter assay; type: cell membranes, Oryctolagus cuniculus
[24] = Clearance in fasted Sprague-Dawley rat at 1.59 mg/kg, iv and 3.20 mg/kg, po by HTLC-MS/MS analysis; type: ADME, organism-based; settings: in vivo; how it was run: as §1
[25] = Half life in fasted Sprague-Dawley rat plasma at 1.59 mg/kg, iv by HTLC-MS/MS analysis; type: ADME, organism-based; set-up: dose 1.59 mg/kg, route intravenous; how it was run: as §1
[26] = Oral bioavailability in fasted Sprague-Dawley rat at 3.20 mg/kg by HTLC-MS/MS analysis; type: ADME, organism-based; settings: in vivo, 3.2 mg/kg; how it was run: as §3
[27] = Oral bioavailability in fasted Beagle dog at 0.5 mg/kg; type: ADME, organism-based, Canis lupus familiaris; settings: in vivo; how it was run: as §3
[28] = Binding affinity to glucagon receptor in pig liver membrane by membrane filter assay; type: cell membranes, Sus scrofa
[29] = Cmax in fasted Beagle dog at 0.25 mg/kg, iv and 0.5 mg/kg, po; type: ADME, organism-based, Canis lupus familiaris; settings: in vivo; how it was run: as §4
[30] = Oral bioavailability in fasted Sprague-Dawley rat at 3.25 mg/kg by HTLC-MS/MS analysis; type: ADME, organism-based; settings: in vivo; how it was run: as §3
[31] = Tmax in fasted Sprague-Dawley rat at 1.62 mg/kg, iv and 3.25 mg/kg, po by HTLC-MS/MS analysis; type: ADME, organism-based; settings: in vivo; how it was run: as §2
[32] = Half life in fasted Sprague-Dawley rat plasma at 1.62 mg/kg, iv by HTLC-MS/MS analysis; type: ADME, organism-based; set-up: dose 1.62 mg/kg, route intravenous; how it was run: as §1
[33] = Cmax in fasted Sprague-Dawley rat at 1.62 mg/kg, iv and 3.25 mg/kg, po by HTLC-MS/MS analysis; type: ADME, organism-based; settings: in vivo; how it was run: as §1
[34] = Clearance in fasted Sprague-Dawley rat at 1.62 mg/kg, iv and 3.25 mg/kg, po by HTLC-MS/MS analysis; type: ADME, organism-based; settings: in vivo; how it was run: as §1
[35] = Half life in fasted Sprague-Dawley rat plasma at 1.58 mg/kg, iv by HTLC-MS/MS analysis; type: ADME, organism-based; set-up: dose 1.58 mg/kg, route intravenous; how it was run: as §1
[36] = Cmax in fasted Sprague-Dawley rat at 1.58 mg/kg, iv and 3.16 mg/kg, po; type: ADME, organism-based; settings: in vivo; how it was run: as §1
[37] = Oral bioavailability in fasted Sprague-Dawley rat at 3.16 mg/kg by HTLC-MS/MS analysis; type: ADME, organism-based; settings: in vivo; how it was run: as §3
[38] = Clearance in fasted Sprague-Dawley rat at 1.58 mg/kg, iv and 3.16 mg/kg, po; type: ADME, organism-based; settings: in vivo; how it was run: as §1
[39] = Tmax in fasted Sprague-Dawley rat at 1.58 mg/kg, iv and 3.16 mg/kg, po; type: ADME, organism-based; settings: in vivo; how it was run: as §2

T1 sequence (P47871 whole entry): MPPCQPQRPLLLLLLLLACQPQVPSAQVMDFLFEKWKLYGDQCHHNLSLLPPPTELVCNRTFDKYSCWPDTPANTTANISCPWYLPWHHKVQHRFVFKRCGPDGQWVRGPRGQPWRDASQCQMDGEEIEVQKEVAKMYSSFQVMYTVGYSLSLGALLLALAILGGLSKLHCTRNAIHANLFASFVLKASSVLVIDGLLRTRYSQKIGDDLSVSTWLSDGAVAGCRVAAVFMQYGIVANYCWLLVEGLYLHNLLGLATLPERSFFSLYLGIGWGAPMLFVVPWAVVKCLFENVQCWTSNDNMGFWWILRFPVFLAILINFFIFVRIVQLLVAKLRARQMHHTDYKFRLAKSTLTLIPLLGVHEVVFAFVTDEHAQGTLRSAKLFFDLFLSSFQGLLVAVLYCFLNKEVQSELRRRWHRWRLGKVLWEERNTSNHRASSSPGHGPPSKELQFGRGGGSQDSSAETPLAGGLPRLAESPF
Sequence of Glucagon receptor (Rattus norvegicus, UniProt P30082) (P30082 whole entry): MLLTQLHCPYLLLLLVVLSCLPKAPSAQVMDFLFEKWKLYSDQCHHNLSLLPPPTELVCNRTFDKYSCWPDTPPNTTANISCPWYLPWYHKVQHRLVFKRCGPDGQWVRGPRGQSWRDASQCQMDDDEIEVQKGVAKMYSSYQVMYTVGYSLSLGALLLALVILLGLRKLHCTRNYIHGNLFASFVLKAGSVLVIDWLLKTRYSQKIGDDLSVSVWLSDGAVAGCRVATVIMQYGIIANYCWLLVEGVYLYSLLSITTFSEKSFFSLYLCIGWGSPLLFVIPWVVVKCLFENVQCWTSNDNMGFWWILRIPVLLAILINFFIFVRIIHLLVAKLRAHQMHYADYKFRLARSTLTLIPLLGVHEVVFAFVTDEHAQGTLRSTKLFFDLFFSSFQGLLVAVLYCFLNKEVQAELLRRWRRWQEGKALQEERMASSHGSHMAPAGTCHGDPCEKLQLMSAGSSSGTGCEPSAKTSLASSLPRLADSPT
Sequence of Glucagon receptor (Mus musculus, UniProt Q61606) (Q61606 whole entry): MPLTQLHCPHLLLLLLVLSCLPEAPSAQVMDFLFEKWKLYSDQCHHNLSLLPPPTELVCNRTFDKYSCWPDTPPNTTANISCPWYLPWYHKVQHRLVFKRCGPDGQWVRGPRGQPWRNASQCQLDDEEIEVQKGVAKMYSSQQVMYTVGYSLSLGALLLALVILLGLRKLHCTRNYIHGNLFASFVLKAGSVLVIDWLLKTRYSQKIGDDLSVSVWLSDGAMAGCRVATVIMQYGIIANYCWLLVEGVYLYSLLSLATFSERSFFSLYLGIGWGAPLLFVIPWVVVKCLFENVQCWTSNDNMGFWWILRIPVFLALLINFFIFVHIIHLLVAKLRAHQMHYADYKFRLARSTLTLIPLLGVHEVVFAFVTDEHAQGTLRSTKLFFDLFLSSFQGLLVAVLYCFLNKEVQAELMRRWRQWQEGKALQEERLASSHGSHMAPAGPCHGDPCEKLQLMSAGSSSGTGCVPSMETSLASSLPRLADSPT

Row | IC50 (Glucagon receptor [2]) [nM] | IC50 (Glucagon receptor [3]) [nM] | IC50 [4] [nM] | IC50 [8] [nM] | IC50 (Glucagon receptor [9]) [nM] | fold change (FC) (Homo sapiens [11]) | IC50 (Glucagon receptor [12]) [nM] | fold change (FC) (Homo sapiens [13]) | IC50 [15] [nM] | Structure (SMILES) | inhibition (Hepatocyte [10]) | IC50 (Hepatocyte [14]) [nM] | also measured
1 | 50 | 59 | 290 | 488 | 218 | 5 | 1800 | > 50 | 62 | O=C(O)CCNC(=O)c1ccc(CN(c2ccc3c(c2)Cc2ccccc2-3)c2nc(-c3ccc(OC(F)(F)F)cc3)cs2)cc1 | inactive | 700 | Cmax [1]: 471 ng/mL; half-life [5]: 2.47 h; Tmax [6]: 5 h; clearance [7]: 5 mL/min/kg; bioavailability [16]: 12%
2 | 82 | 53 | 460 | 869 | 418 | 5 | 1700 | > 50 | 60 | O=C(O)CCNC(=O)c1ccc(CN(c2ccc(Cl)cc2)c2nc(-c3ccc(OC(F)(F)F)cc3)cs2)cc1 | inactive | 2800 | Tmax [17]: 1 h; IC50 [18]: 78 nM; Cmax [19]: 521 ng/mL; half-life [20]: 1.1 h; clearance [21]: 4.64 mL/min/kg; Tmax [22]: 1.5 h; IC50 [23]: 1200 nM; clearance [24]: 6 mL/min/kg; half-life [25]: 1.52 h; bioavailability [26]: 16%; bioavailability [27]: 71%; IC50 [28]: 5700 nM; Cmax [29]: 554 ng/mL
3 | 77 | 48 | 390 | 564 | – | 5 | – | > 50 | 3 | O=C(O)CCNC(=O)c1ccc(CN(c2ccc3c(c2)CCCC3)c2nc(-c3ccc(C(F)(F)F)cc3)cs2)cc1 | – | – | bioavailability [30]: 27%; Tmax [31]: 1.5 h; half-life [32]: 1.23 h; Cmax [33]: 615 ng/mL; clearance [34]: 7 mL/min/kg
4 | 96 | 38 | 211 | 381 | – | 5 | – | > 50 | – | O=C(O)CCNC(=O)c1ccc(CC(c2ccc(Cl)cc2)c2nc(-c3ccc(C(F)(F)F)cc3)cs2)cc1 (stereo not drawn) | – | – | half-life [35]: 0.4 h; Cmax [36]: 117 ng/mL; bioavailability [37]: 52%; clearance [38]: 28 mL/min/kg; Tmax [39]: 0.5 h
